Results from ChEMBL document CHEMBL1817652, “Synthesis and mechanistic studies of a mitomycin dimer containing an eight-membered cyclic disulfide” (Bioorg Med Chem, 2011).
The source made the active and inactive calls. No cut-off for these calls is given here.

Tests used:
Nucleic Acid [1] = test: Binding affinity to Escherichia coli pBR322 assessed as DNA interstand cross link at 0.2 mM after 2 hrs by agarose gel electrophoresis in presence of 5 equiv of Et3P; format: nucleic-acid assay
How it was run: (§1)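 EcoRI-linearized pBR322 plasmid DNA, N2-deaerated 15 min, mitomycin added from DMSO stock (final 0.1–0.2 mM) with nucleophile (GSH, Et3P or L-DTT, 5 equiv) from DMSO stock; incubated room temperature 2 h. DNA phenol/CHCl3-extracted, EtOH-precipitated, resuspended in 10 mM Tris/1 mM EDTA pH 8.0. Run on denaturing 1.2% alkaline agarose gel (40 mM NaOH, 1 mM EDTA), neutralized, stained, bands quantified.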

Nucleic Acid [2] = test: Binding affinity to Escherichia coli pBR322 assessed as DNA interstand cross link at 0.2 mM after 2 hrs by agarose gel electrophoresis in presence of 5 equiv of L-ditiothreitol; format: nucleic-acid assay; how it was run: as §1
Nucleic Acid [3] = test: Binding affinity to Escherichia coli pBR322 assessed as DNA interstand cross link at 0.2 mM after 2 hrs by agarose gel electrophoresis in presence of 5 equiv glutathione; format: nucleic-acid assay; how it was run: as §1
Nucleic Acid [4] = test: Binding affinity to Escherichia coli pBR322 assessed as DNA interstand cross link at 0.5 mM after 6 mins by agarose gel electrophoresis in presence of 20 equiv of Et3P; format: nucleic-acid assay
[5] = Activation of the compound assessed as half life at 40 Equiv of Et3P by HPLC and TLC method; format: physicochemical
How it was run: (§2)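 Mitomycin at 0.03 mM final in buffered methanolic solution (0.1 M Tris-HCl, effective 'pH' 7.4), 25 °C, with added nucleophile (final 0.06–1.5 mM). Followed by UV–vis (200–600 nm) at ~373 nm, with mitosene products at ~313 nm, for more than two half-lives. Runs in duplicate and averaged. End-point 'pH' checked, mixtures analysed by HPLC and TLC against authentic samples.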

[6] = Activation of the compound assessed as half life at 20 Equiv of Et3P by HPLC and TLC method; format: physicochemical; how it was run: as §2
Nucleic Acid [7] = test: Binding affinity to Escherichia coli pBR322 assessed as DNA interstand cross link at 0.1 mM after 2 hrs by agarose gel electrophoresis in presence of 5 equiv of Et3P; format: nucleic-acid assay
How it was run: (§3)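 EcoRI-linearized pBR322 plasmid DNA, deaerated with N2 for 15 min. Mitomycin (0.1–0.2 mM final, from 5 mM DMSO stock) and nucleophile (Et3P, L-DTT or GSH, 5 equiv, 0.5 mM final) added, then incubated 2 h at room temperature. Concentration scan with Et3P over […]. DNA extracted with phenol/chloroform and ethanol-precipitated, run on denaturing 1.2% alkaline agarose gel (40 mM NaOH, 1 mM EDTA), neutralised, stained, bands quantified.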

Nucleic Acid [8] = test: Binding affinity to Escherichia coli pBR322 assessed as DNA interstand cross link at 0.1 mM after 2 hrs by agarose gel electrophoresis in presence of 5 equiv of L-ditiothreitol; format: nucleic-acid assay; how it was run: as §3
[9] = Activation of the compound assessed as half life at 10 Equiv of Et3P by HPLC and TLC method; format: physicochemical; how it was run: as §2
[10] = Stability of the compound at 10 Equiv of L-ditiothreitol after 5 days by HPLC and TLC method; format: physicochemical; conditions: read-out: Stability; how it was run: as §2
[11] = Stability of the compound at 20 Equiv of L-ditiothreitol after 5 days by HPLC and TLC method; format: physicochemical; conditions: read-out: Stability; how it was run: as §2
[12] = Stability of the compound at 10 Equiv of Et3P after 3 days by HPLC and TLC method; format: physicochemical; conditions: read-out: Stability; how it was run: as §2
[13] = Stability of the compound at 20 Equiv of Et3P after 3 days by HPLC and TLC method; format: physicochemical; conditions: read-out: Stability; how it was run: as §2
[14] = Stability of the compound at 20 Equiv of glutathione measured after 3 days by HPLC and TLC method; format: physicochemical; conditions: read-out: Stability; how it was run: as §2
[15] = Stability of the compound measured after 5 days by HPLC and TLC method; format: physicochemical; conditions: read-out: Stability
How it was run: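 Mitomycin at 0.03 mM final in buffered methanolic solution (0.1 M Tris-HCl, effective 'pH' 7.4), 25 °C, […]. Followed by UV–vis (200–600 nm) at ~373 nm. Runs in duplicate and averaged. HPLC and TLC analysis at the end.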

[16] = Stability of the compound at 50 Equiv of Et3P after 3 days by HPLC and TLC method; format: physicochemical; conditions: read-out: Stability; how it was run: as §2
Nucleic Acid [17] = test: Binding affinity to Escherichia coli pBR322 assessed as DNA interstand cross link at 0.1 mM after 2 hrs by agarose gel electrophoresis in presence of 5 equiv glutathione; format: nucleic-acid assay; how it was run: as §3
[18] = Activation of the compound assessed as half life at 5 Equiv of Et3P by HPLC and TLC method; format: physicochemical; how it was run: as §2
[19] = Stability of the compound at 10 Equiv of L-ditiothreitol after 3 days by HPLC and TLC method; format: physicochemical; conditions: read-out: Stability; how it was run: as §2
[20] = Stability of the compound at 2 Equiv of Et3P measured after 5 days by HPLC and TLC method; format: physicochemical; conditions: read-out: Stability; how it was run: as §2
Nucleic Acid [21] = test: Binding affinity to Escherichia coli pBR322 assessed as DNA interstand cross link at 0.05 to 0.25 mM after 2 hrs by agarose gel electrophoresis in presence of 5 equiv of Et3P; format: nucleic-acid assay; how it was run: as §3
[22] = Activation of the compound assessed as half life at 50 Equiv of Et3P by HPLC and TLC method; format: physicochemical; how it was run: as §2
[23] = Stability of the compound at 20 Equiv L-ditiothreitol measured after 3 days by HPLC and TLC method; format: physicochemical; conditions: read-out: Stability; how it was run: as §2

Row | SMILES | half-life [6] [h] | Activity (Nucleic Acid [7]) [%] | Activity (Nucleic Acid [8]) [%] | half-life [9] [h] | remaining at 72 h [14] [%] | remaining at 120 h [15] [%] | Activity (Nucleic Acid [17]) [%] | other results
1 | CO[C@@]12[C@H](COC(N)=O)C3=C(C(=O)C(C)=C(N)C3=O)N1C[C@@H]1N[C@@H]12 | – | – | – | – | – | – | – | Activity (Nucleic Acid [1]): 3%; Activity (Nucleic Acid [2]): 2%; Activity (Nucleic Acid [3]): 2%
2 | CO[C@@]12[C@H](OC(N)=O)C3=C(C(=O)C(C)=C(NCC4CCCCC(CNC5=C(C)C(=O)C6=C(C5=O)[C@@H](OC(N)=O)[C@@]5(OC)[C@H]7N[C@H]7CN65)SSC(CNC5=C(C)C(=O)C6=C(C5=O)[C@@H](OC(N)=O)[C@@]5(OC)[C@H]7N[C@H]7CN65)CCCCC(CNC5=C(C)C(=O)C6=C(C5=O)[C@@H](OC(N)=O)[C@@]5(OC)[C@H]7N[C@H]7CN65)SS4)C3=O)N1C[C@@H]1N[C@@H]12 (stereo partly drawn) | 1.99 | – | – | – | – | – | – | Activity (Nucleic Acid [4]): 35%; half-life [5]: 1.01 h
3 | CO[C@@]12[C@H](COC(N)=O)C3=C(C(=O)C(C)=C(NC[C@H]4CC[C@@H](CNC5=C(C)C(=O)C6=C(C5=O)[C@@H](COC(N)=O)[C@@]5(OC)[C@H]7N[C@H]7CN65)SS4)C3=O)N1C[C@@H]1N[C@@H]12 | 3.12 | 83 | 77 | 6.24 | – | – | – | –
4 | CO[C@@]12[C@H](COC(N)=O)C3=C(C(=O)C(C)=C(NCC(O)CCCCC(O)CNC4=C(C)C(=O)C5=C(C4=O)[C@@H](COC(N)=O)[C@@]4(OC)[C@H]6N[C@H]6CN54)C3=O)N1C[C@@H]1N[C@@H]12 (mixture of isomers) | – | 4 | 6 | – | < 10 | < 10 | 7 | remaining at 120 h [10]: < 10%; remaining at 120 h [11]: < 10%; remaining at 72 h [12]: < 10%; remaining at 72 h [13]: < 10%; remaining at 72 h [16]: < 10%
5 | CO[C@@]12[C@H](COC(N)=O)C3=C(C(=O)C(C)=C(NCC4CCCCC(CNC5=C(C)C(=O)C6=C(C5=O)[C@@H](COC(N)=O)[C@@]5(OC)[C@H]7N[C@H]7CN65)SS4)C3=O)N1C[C@@H]1N[C@@H]12 (mixture of isomers) | 1.2 | 94 | 95 | 1.92 | < 10 | < 10 | 21 | half-life [18]: 5.52 h; remaining at 72 h [19]: < 10%; remaining at 120 h [20]: < 10%; Activity (Nucleic Acid [21]): Active; half-life [22]: 0.48 h; remaining at 72 h [23]: < 10%
